This note sets out measurements from ChEMBL document CHEMBL1127078, “Fluorocyclopropyl quinolones. 1. Synthesis and structure-activity relationships of 1-(2-fluorocyclopropyl)-3-pyridonecarboxylic acid antibacterial agents” (J Med Chem, 1993).

Values after ≈ are worked out from the molar mass of the structure shown.

Series [1] relates to Escherichia coli. The experiment in a line: Tested for minimum inhibitory concentration against Escherichia coli KL16. It is filed as functional. A digest of the protocol:
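Twofold broth microdilution in Mueller-Hinton broth, inoculum approximately 10^6 cfu/mL. Plates incubated 18 h at 37 °C. MIC taken as the lowest concentration preventing visible bacterial growth.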

Series [2] in a line: Partition coefficient of the compound. It is filed as ADME. To be noted: CHCl3-0.1 M phosphate buffer (pH 7.4). A digest of the protocol:
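Shake-flask distribution between CHCl3 and 0.1 M sodium phosphate buffer pH 7.4, each phase presaturated with the other. About 1–2 mg sample dissolved in the aqueous phase and its UV maximum absorbance recorded. Equal 10 mL volumes shaken 30 min at room temperature, then left 1 h to separate. Aqueous-layer UV maximum re-read. P' calculated as a ratio of the absorbance readings.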

Series [3] concerns Escherichia coli. The series is described as follows: Dose required to inhibit DNA gyrase in Escherichia coli. To be noted: read-out: ID50 (the source's name). The format is functional.

Take `CN1CCN(c2cc3c(cc2F)c(=O)c(C(=O)O)cn3C2CC2)CC1`: the MIC (usually the least concentration at which growth counts as inhibited) in the series on Escherichia coli [1] is 0.05 µg/mL (≈ 0.145 µM). Moreover, the “P'” value in series [2] is 20. The IC50 in the series with Escherichia coli [3] was 0.47 µg/mL (≈ 1.36 µM).
